Test results reported in ChEMBL document CHEMBL2086252, “Syntheses and evaluation of anticonvulsant activity of novel branched alkyl carbamates” (J Med Chem, 2012).
Active and inactive are the calls of the source. No cut-off for these calls is given here.

Legend:
Mus musculus [1] = assay: Anticonvulsant activity in albino CF1 mouse assessed as protection against maximal electroshock-induced seizures at 30 mg/kg, ip after 0.5 hrs; format: functional, organism-based; parameters: dose 30 mg/kg
Summary of the method: (§1)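 Mice dosed ip at 30, 100 or 300 mg/kg, then tested 0.5 h and 4 h after administration in the MES or scMet test. Protection was recorded as animals protected over animals tested. Neurotoxicity was recorded as motor impairment or sedation, as animals affected over animals tested.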

Rattus norvegicus [2] = assay: Anticonvulsant activity in Sprague-Dawley albino rat assessed as protection against pilocarpine-induced status epilepticus at 65 mg/kg, ip; format: functional, organism-based; parameters: dose 65 mg/kg
Summary of the method: (§2)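 Pilocarpine status epilepticus model in rats. Number and severity of convulsive seizures were observed behaviourally.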

Mus musculus [3] = assay: Anticonvulsant activity in albino CF1 mouse assessed as protection against subcutaneous metrazol-induced seizures at 300 mg/kg, ip after 0.5 hrs; format: functional, organism-based; parameters: dose 300 mg/kg; summary of the method: as §1
Mus musculus [4] = assay: Anticonvulsant activity in albino CF1 mouse assessed as protection against maximal electroshock-induced seizures at 300 mg/kg, ip after 0.5 hrs; format: functional, organism-based; parameters: dose 300 mg/kg; summary of the method: as §1
Mus musculus [5] = assay: Anticonvulsant activity in albino CF1 mouse assessed as protection against subcutaneous metrazol-induced seizures at 100 mg/kg, ip after 4 hrs; format: functional, organism-based; parameters: dose 100 mg/kg; summary of the method: as §1
Mus musculus [6] = assay: Anticonvulsant activity in albino CF1 mouse assessed as protection against maximal electroshock-induced seizures at 30 mg/kg, ip after 4 hrs; format: functional, organism-based; parameters: dose 30 mg/kg; summary of the method: as §1
Rattus norvegicus [7] = assay: Neurotoxicity in pilocarpine-induced status epilepticus Sprague-Dawley albino rat model assessed as minimal motor impairment at 30 mg/kg, ip after 2 hrs by rotarod test; format: toxicity, organism-based; parameters: dose 30 mg/kg, route intraperitoneal; details: in vivo
Summary of the method: (§3)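 Rat pilocarpine status epilepticus model: test carbamate given at 0 or 30 min after the first observed Racine stage 3 motor seizure, which marks SE onset. Neurotoxicity was scored within the same model.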

Rattus norvegicus [8] = assay: Neurotoxicity in pilocarpine-induced status epilepticus Sprague-Dawley albino rat model assessed as minimal motor impairment at 30 mg/kg, ip after 0.5 hrs by rotarod test; format: toxicity, organism-based; parameters: dose 30 mg/kg, route intraperitoneal; details: in vivo; summary of the method: as §3
Rattus norvegicus [9] = assay: Neurotoxicity in pilocarpine-induced status epilepticus Sprague-Dawley albino rat model assessed as minimal motor impairment at 30 mg/kg, ip after 0.25 hr by rotarod test; format: toxicity, organism-based; parameters: dose 30 mg/kg, route intraperitoneal; details: in vivo; summary of the method: as §3
Rattus norvegicus [10] = assay: Anticonvulsant activity in ip dosed Sprague-Dawley albino rat assessed as protection against pilocarpine-induced status epilepticus after 0.5 hrs; format: functional; summary of the method: as §2
Mus musculus [11] = assay: Neurotoxicity in albino CF1 mouse assessed as minimal motor impairment at 300 mg/kg, ip after 0.5 hrs by rotarod test; format: toxicity, organism-based; parameters: dose 300 mg/kg, route intraperitoneal; details: in vivo; summary of the method: as §1
Mus musculus [12] = assay: Neurotoxicity in albino CF1 mouse assessed as minimal motor impairment at 30 mg/kg, ip after 0.5 hrs by rotarod test; format: toxicity, organism-based; parameters: dose 30 mg/kg, route intraperitoneal; details: in vivo; summary of the method: as §1
Rattus norvegicus [13] = assay: Neurotoxicity in pilocarpine-induced status epilepticus Sprague-Dawley albino rat model assessed as minimal motor impairment at 100 mg/kg, ip after 0.5 hrs by rotarod test; format: toxicity, organism-based; parameters: dose 100 mg/kg, route intraperitoneal; details: in vivo
Mus musculus [14] = assay: Anticonvulsant activity in albino CF1 mouse assessed as protection against maximal electroshock-induced seizures at 100 mg/kg, ip after 0.5 hrs; format: functional, organism-based; parameters: dose 100 mg/kg; summary of the method: as §1
Rattus norvegicus [15] = assay: Neurotoxicity in pilocarpine-induced status epilepticus Sprague-Dawley albino rat model assessed as minimal motor impairment at 100 mg/kg, ip after 0.25 hr by rotarod test; format: toxicity, organism-based; parameters: dose 100 mg/kg, route intraperitoneal; details: in vivo
Mus musculus [16] = assay: Anticonvulsant activity in albino CF1 mouse assessed as protection against subcutaneous metrazol-induced seizures at 300 mg/kg, ip after 4 hrs; format: functional, organism-based; parameters: dose 300 mg/kg; summary of the method: as §1
Rattus norvegicus [17] = assay: Neurotoxicity in pilocarpine-induced status epilepticus Sprague-Dawley albino rat model assessed as minimal motor impairment at 30 mg/kg, ip after 4 hrs by rotarod test; format: toxicity, organism-based; parameters: dose 30 mg/kg, route intraperitoneal; details: in vivo; summary of the method: as §3
Mus musculus [18] = assay: Anticonvulsant activity in albino CF1 mouse assessed as protection against subcutaneous metrazol-induced seizures at 100 mg/kg, ip after 0.5 hrs; format: functional, organism-based; parameters: dose 100 mg/kg; summary of the method: as §1
Rattus norvegicus [19] = assay: Neurotoxicity in pilocarpine-induced status epilepticus Sprague-Dawley albino rat model assessed as minimal motor impairment at 30 mg/kg, ip after 1 hr by rotarod test; format: toxicity, organism-based; parameters: dose 30 mg/kg, route intraperitoneal; details: in vivo; summary of the method: as §3
Mus musculus [20] = assay: Anticonvulsant activity in albino CF1 mouse assessed as protection against maximal electroshock-induced seizures at 100 mg/kg, ip after 4 hrs; format: functional, organism-based; parameters: dose 100 mg/kg; summary of the method: as §1
Mus musculus [21] = assay: Neurotoxicity in albino CF1 mouse assessed as minimal motor impairment at 300 mg/kg, ip after 4 hrs by rotarod test; format: toxicity, organism-based; parameters: dose 300 mg/kg, route intraperitoneal; details: in vivo; summary of the method: as §1
Mus musculus [22] = assay: Anticonvulsant activity in albino CF1 mouse assessed as protection against maximal electroshock-induced seizures at 300 mg/kg, ip after 4 hrs; format: functional, organism-based; parameters: dose 300 mg/kg; summary of the method: as §1
Mus musculus [23] = assay: Anticonvulsant activity in albino CF1 mouse assessed as protection against subcutaneous metrazol-induced seizures at 30 mg/kg, ip after 0.5 hrs; format: functional, organism-based; parameters: dose 30 mg/kg; summary of the method: as §1
Rattus norvegicus [24] = assay: Neurotoxicity in pilocarpine-induced status epilepticus Sprague-Dawley albino rat model assessed as minimal motor impairment at 100 mg/kg, ip after 4 hrs by rotarod test; format: toxicity, organism-based; parameters: dose 100 mg/kg, route intraperitoneal; details: in vivo
Rattus norvegicus [25] = assay: Neurotoxicity in pilocarpine-induced status epilepticus Sprague-Dawley albino rat model assessed as minimal motor impairment at 65 mg/kg, ip after 0.5 hrs by rotarod test; format: toxicity, organism-based; parameters: dose 65 mg/kg, route intraperitoneal; details: in vivo; summary of the method: as §3
Mus musculus [26] = assay: Neurotoxicity in albino CF1 mouse assessed as minimal motor impairment at 30 mg/kg, ip after 4 hrs by rotarod test; format: toxicity, organism-based; parameters: dose 30 mg/kg, route intraperitoneal; details: in vivo; summary of the method: as §1
Mus musculus [27] = assay: Anticonvulsant activity in albino CF1 mouse assessed as protection against subcutaneous metrazol-induced seizures at 30 mg/kg, ip after 4 hrs; format: functional, organism-based; parameters: dose 30 mg/kg; summary of the method: as §1
Rattus norvegicus [28] = assay: Neurotoxicity in pilocarpine-induced status epilepticus Sprague-Dawley albino rat model assessed as minimal motor impairment at 100 mg/kg, ip after 2 hrs by rotarod test; format: toxicity, organism-based; parameters: dose 100 mg/kg, route intraperitoneal; details: in vivo
Mus musculus [29] = assay: Neurotoxicity in albino CF1 mouse assessed as minimal motor impairment at 100 mg/kg, ip after 4 hrs by rotarod test; format: toxicity, organism-based; parameters: dose 100 mg/kg, route intraperitoneal; details: in vivo; summary of the method: as §1

CCC(C)C(COC(N)=O)C(C)C (racemic)
Activity (Mus musculus [1]): inactive | Activity (Rattus norvegicus [2]): Active | Activity (Mus musculus [3]): Active | Activity (Mus musculus [4]): Active | Activity (Mus musculus [5]): inactive | Activity (Mus musculus [6]): inactive | Activity (Rattus norvegicus [7]): Non-toxic | Activity (Rattus norvegicus [8]): Non-toxic | Activity (Rattus norvegicus [9]): Non-toxic | ED50 (Rattus norvegicus [10]): 114 mg/kg | ED97 (Rattus norvegicus [10]): 199 mg/kg | Activity (Mus musculus [11]): Toxic | Activity (Mus musculus [12]): Non-toxic | Activity (Rattus norvegicus [13]): Toxic | Activity (Mus musculus [14]): Active | Activity (Rattus norvegicus [15]): Toxic | Activity (Mus musculus [16]): inactive | Activity (Rattus norvegicus [17]): Non-toxic | Activity (Mus musculus [18]): Active | Activity (Rattus norvegicus [19]): Non-toxic | Activity (Mus musculus [20]): inactive | Activity (Mus musculus [21]): Non-toxic | Activity (Mus musculus [22]): inactive | Activity (Mus musculus [23]): inactive | Activity (Rattus norvegicus [24]): Non-toxic | Activity (Rattus norvegicus [25]): Non-toxic | Activity (Mus musculus [26]): Non-toxic | Activity (Mus musculus [27]): inactive | Activity (Rattus norvegicus [28]): Non-toxic | Activity (Mus musculus [29]): Non-toxic
